From PubChem
PKD1 kinase inh: blocks activity of human protein kinase D1 | Q15139 | PKD1 kinase fluorescence polarization assay | inhibition, % (no concentration beside the values) | 0.056% of 200,000 active | AID 797
GSH bead fluor: GSH bead compound fluorescence profile; GSH beads flow cytometry, compound fluorescence 488/530 nm; stronger effect = higher value; fluorescence (KMESF) at 10 µM; 0.25% of 190,000 active; AID 1776; in the data active = fluorescence above about 89;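 note: glutathione beads carrying GST-tagged Bcl family fusion proteins plus one bare bead set; values are compound well signal with DMSO vehicle wells as background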
Avidin bead fluor: avidin bead compound fluorescence profile; Avidin beads, compound fluorescence 488/530 nm, flow cytometry; stronger effect = higher value; fluorescence (KMESF) at 10 µM; 0.38% of 220,000 active; AID 1775; in the data active = fluorescence above about 47
L major viab: reduces viability of Leishmania major promastigotes. resazurin fluorescence viability. inhibition, % at 10 µM. 9% of 200,000 active. AID 1063;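 note: promastigotes grown with compound for 44 hours at 28 °C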
ABCG2 inh: blocks JC-1 efflux by human ABCG2 transporter | Q9UNQ0 | 0.1% of 190,000 active | AID 1325 | inhibition, % at 6.6 µM | IgMXP3 cells, flow cytometry;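 active = inhibition above 80%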;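 note: 0% = DMSO and 100% = nicardipine control wells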
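Test system: ABCG2 IgMXP3 and barcoded ABCB1 CCRF-Adr cell mix; Schedule: cells with compound and JC-1, 10 min at 25 °C, rotating, no wash; Technique: flow cytometry of retained JC-1 fluorescence; Measure: % inhibition of efflux relative to nicardipine and DMSO; Controls: nicardipine high and DMSO low controls.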
ABCB1 block: blocks JC-1 efflux by human ABCB1 transporter | P08183 | CCRF-Adr cells, flow cytometry | inhibition, % at 6.6 µM | 0.067% of 190,000 active; in the data active = inhibition above about 40%;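 note: 0% = vehicle and 100% = reference inhibitor; higher value means more JC-1 retained so stronger ABCB1 efflux block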
ABCB1 single pt: confirmation of human ABCB1 transporter inhibitors, ABCG2 counter-screen; CCRF-Adr cells, JC-1 efflux, flow cytometry; shares compounds with ABCG2 inh; 7% of 270 active; AID 1451; inhibition, % at 6.6 µM;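 active = inhibition of pump activity above 50%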;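 note: 0% = DMSO and 100% = nicardipine full pump inhibition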
ABCG2 single pt: confirmation of human ABCG2 transporter inhibitors, ABCB1 counter-screen; shares compounds with ABCG2 inh; inhibition, % at 6.6 µM; AID 1453; 6% of 270 active; IgMXP3 cells, JC-1 efflux, flow cytometry;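 active = inhibition above 50%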;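 note: 0% = DMSO wells and 100% = nicardipine pump inhibitor wells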
IgMXP3 fluor: compound fluoresces at 488/530 nm in IgMXP3 cells; shares compounds with ABCG2 inh; compound autofluorescence 488/530 nm, flow; stronger effect = higher value; fluorescence at 6.6 µM; 30% of 270 active; AID 1480;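 active = fluorescence in ABCG2-expressing cells above the plate's control-well mean plus 3 SD, cut at about 15 in these data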;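 note: median cell fluorescence with compound minus that of DMSO-treated control cells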
CCRF-Adr fluor: CCRF-Adr autofluorescence flag for ABCB1 confirmation; CCRF-Adr cells, compound autofluorescence 488/530 nm, flow cytometry; stronger effect = higher value; shares compounds with ABCG2 inh; fluorescence at 6.6 µM; 30% of 270 active;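 active = fluorescence beyond the plate control mean plus 3 SD, with a fluorescence-to-maximum score over 2, cut at about 25 in these data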
Starred values were filed as active, the others as inactive; · = no result given; + = active, no number. This excerpt belongs to a sample that is enriched for hits. Cut-off read from the data, not from the text of the source, unless noted: active = inhibition above about 50%; inactive = the rest.

SMILES	PKD1 kinase inh	GSH bead fluor	Avidin bead fluor	L major viab	ABCG2 inh	ABCB1 block	ABCB1 single pt	ABCG2 single pt	IgMXP3 fluor	CCRF-Adr fluor
CC1=Nc2ccccc2/C1=C\c1nc(-c2ccc(C(F)(F)F)cc2)oc1O	-2	15	24	5	49	44*	-23	13	69*	201*
CCOc1ccccc1C(=O)N1CCN(c2cccc(Cl)c2)CC1	-2	7	10	6	1	0	·	·	·	·
CC(C)(C)c1ccc(OCCNC(=S)Nc2ccccc2)cc1	-1	21	9	15	2	0	·	·	·	·
COc1ccc(C(=O)N2CCCC(CCC(=O)NCc3ccc(F)c(F)c3)C2)o1 (stereo not given)	-6	11	10	-7	56	4	·	·	·	·
c1ccc(CN2CCN(c3nc(-c4ccccn4)nc4ccccc34)CC2)cc1	7	30	12	100*	33	48*	37	19	2.1	13
OCC1(Cc2ccccc2)CCCN(Cc2ccc3c(c2)OCCO3)C1 (stereo not given)	-5	14	6	22	0	0	·	·	·	·
CCOC(=O)c1sc2cc([N+](=O)[O-])cc(SCC(C)C)c2c1N	7	39	31	-4	60	32	23	-7	82*	129*
O=c1/c(=C\c2cccnc2)sc2nc3ccccc3n12	-5	25	23	2	81*	2	1	19	-1.3	-3
O=c1c(/C=C(\O)c2ccccc2)nc2ccccc2n1-c1ccccc1	-3	36	3	31	44	45*	42	8	3.8	77*
CCOC(=O)c1sc(Nc2nc3cc4c(cc3s2)OCO4)cc1C	-5	102*	417*	2	175*	195*	2	16	-1.6	-2.2
COCCc1ccc(OCC(O)CNC(C)C)cc1 (stereo not given)	-14	19	8	22	2	0	·	·	·	·
O=c1cc(-c2ccccc2)[nH][nH]1	0	12	26	-10	-2	82*	1	-2	-1.1	0.06
O=C(CNC(=O)c1ccccc1)Nc1cccc(C(F)(F)F)c1	2	211*	560*	-5	+	·	2	13	73*	33*
CCCCCCNCc1c(F)cccc1Cl	-8	13	11	-3	-1	0	·	·	·	·
O=C(NCCc1ccccc1)c1ccc(NCC2CCCO2)c([N+](=O)[O-])c1 (stereo not given)	-2	16	10	42	5	0	·	·	·	·
COc1ccc(CNC(=O)c2cccc(-c3ccc(C)c4ccccc34)n2)cc1	-9	19	7	-1	17	1	·	·	·	·
CCN(CC)c1ccc2cc(-c3nc4ccccc4[nH]3)c(=O)oc2c1	46	39	17	37	65	39	-129	-15	122*	296*
O=C(O)c1nn2c(C(F)(F)F)cc(-c3cccs3)nc2c1Cl	0	9	10	8	12	0	·	·	·	·
C=CCNC(=O)CCCOc1cc(C)ccc1C	-8	43	6	-1	5	0	·	·	·	·
Cc1cccc(OCC(=O)OCC(=O)c2c(N)n(C)c(=O)n(C)c2=O)c1	1	9	15	-6	3	0	·	·	·	·
CN(C)C(CNC(C(=O)Nc1ccc([N+](=O)[O-])cc1Br)c1ccccc1)c1ccccc1 (stereo not given)	-5	14	12	20	3	4	·	·	·	·
Cc1sc2ncnc(NCC3COc4ccccc4O3)c2c1C (stereo not given)	10	9	23	43	82*	0	1	28	-2.1	-3
CCOC(=O)CCCc1c[nH]c2ccccc12	0	16	36	-1	4	1	·	·	·	·
O=C(NCc1ccccc1C(F)(F)F)C1CC(c2ccccc2[N+](=O)[O-])=NO1 (stereo not given)	4	35	14	-2	6	1	·	·	·	·
CC(=O)Nc1ccc(Nc2ccc(S(=O)(=O)C(F)(F)F)cc2[N+](=O)[O-])cc1	9	14	16	56*	92*	1	1	55*	-2.2	-4.4
SMILES	PKD1 kinase inh	GSH bead fluor	Avidin bead fluor	L major viab	ABCG2 inh	ABCB1 block	ABCB1 single pt	ABCG2 single pt	IgMXP3 fluor	CCRF-Adr fluor
CCN(CC)S(=O)(=O)c1ccc(C(=O)N(c2ccc(C)cc2)C2C=CS(=O)(=O)C2)cc1 (stereo not given)	10	16	11	4	19	37	2	1	3.6	-0.99
CN(CCCOc1ccccc1Br)Cc1ccccc1	-3	0	6	18	0	56*	-6	-9	112*	26*
COc1cc(OC)cc(C(=O)N[C@H](C(=O)Nc2nc(-c3cc(OC)ccc3OC)cs2)C(C)C)c1	-8	19	7	20	47	5	6	35	-1.8	-3.8
CCOc1ccc(OCC)c(NC(=O)C2CCCN(c3nc(C)cc(C)n3)C2)c1 (stereo not given)	-6	30	25	40	101*	2	8	28	2.7	9.7
CCOC(=O)/C(C#N)=C\c1cc(C)n(-c2ccccc2)c1C	-7	30	13	-7	81*	4	4	26	-1.2	-2.1
O=C(Nc1ccc(Cl)cc1C(F)(F)F)c1ccccc1	1	15	22	-6	36	43*	1	9	0.26	-3.4
OCCC#Cc1ccc(CN2CCN(Cc3ccccc3)C(CCO)C2)cc1 (stereo not given)	-4	12	9	6	89*	14	3	4	4.3	13
Cc1ccc(S(=O)(=O)Cn2cnnn2)cc1	5	14	6	13	1	0	·	·	·	·
CC1=C([N+](=O)[O-])C(c2cccc(Br)c2)C2=C(N1)c1ccccc1C2=O (stereo not given)	-2	35	2	32	2	1	·	·	·	·
Cc1ccc(NC(=O)C(=O)NCCCN2CCOCC2)c(C)c1	·	·	7	·	·	·	·	·	·	·
O=C(Nc1cccc(C(=O)N2CCN(c3cccc(Cl)c3)CC2)c1)c1ccccc1	9	13	9	13	14	4	·	·	·	·
Cc1ccc(N(C(=O)c2ccc(S(=O)(=O)N3CCOCC3)cc2)C2C=CS(=O)(=O)C2)cc1 (stereo not given)	-17	12	11	-4	5	1	·	·	·	·
CC[n+]1c(/C=C2\Sc3ccccc3N2C)ccc2cccc(C)c21	-12	9	8	100*	151*	30	-182	18	273*	535*
C/C=C/C(=O)OCC(=O)Nc1cc(-c2cc(C)c(C)cc2C)nn1-c1ccccc1	-12	18	13	-3	2	0	·	·	·	·
CC(=O)Nc1ccc(SCC(=O)c2cc(C)n(-c3ccccc3)c2C)cc1	-3	12	20	9	18	1	·	·	·	·
